According to ChEMBL document CHEMBL1135127, “SAR and species/stereo-selective metabolism of the sorbitol dehydrogenase inhibitor, CP-470,711” (Bioorg Med Chem Lett, 2002):

Tests used:
Rattus norvegicus [1] = test: In vivo prevention of sciatic nerve fructose accumulation in streptozotocin diabetic rat by acute assay (tid x 4); format: functional
Procedure, shortened: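 Streptozotocin-diabetic rats dosed three times daily, starting 4 h after STZ, to prevent sciatic nerve fructose accumulation. Activity is reported as ED90 in mg/kg/d.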

Rattus norvegicus [2] = test: In vivo reversal of sciatic nerve fructose accumulation in streptozotocin rat by chronic assay at 1 mg/kg (qd x 5); format: functional
Procedure, shortened: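 Reversal design in STZ rats: once-daily dosing began 5 days after STZ. Sciatic nerve fructose was measured and activity expressed as % normalization at 1 mg/kg.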

Sorbitol dehydrogenase [3] = target: T1, Sorbitol dehydrogenase (Homo sapiens, UniProt Q00796); test: In vitro inhibition against human recombinant sorbitol dehydrogenase
T1 sequence (Q00796 whole entry): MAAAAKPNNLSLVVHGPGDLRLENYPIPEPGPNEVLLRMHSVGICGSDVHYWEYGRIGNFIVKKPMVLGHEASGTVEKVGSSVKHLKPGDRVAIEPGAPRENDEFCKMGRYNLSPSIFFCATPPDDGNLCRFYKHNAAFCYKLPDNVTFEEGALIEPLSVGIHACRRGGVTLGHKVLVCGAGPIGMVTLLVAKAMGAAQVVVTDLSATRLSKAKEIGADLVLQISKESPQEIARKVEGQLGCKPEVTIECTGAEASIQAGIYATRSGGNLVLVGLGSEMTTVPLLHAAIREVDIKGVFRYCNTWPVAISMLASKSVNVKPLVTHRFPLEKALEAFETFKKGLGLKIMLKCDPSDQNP

Sorbitol dehydrogenase [4] = target: T2, Sorbitol dehydrogenase (Rattus norvegicus, UniProt P27867); test: Inhibition of recombinant rat sorbitol dehydrogenase
T2 sequence (P27867 whole entry): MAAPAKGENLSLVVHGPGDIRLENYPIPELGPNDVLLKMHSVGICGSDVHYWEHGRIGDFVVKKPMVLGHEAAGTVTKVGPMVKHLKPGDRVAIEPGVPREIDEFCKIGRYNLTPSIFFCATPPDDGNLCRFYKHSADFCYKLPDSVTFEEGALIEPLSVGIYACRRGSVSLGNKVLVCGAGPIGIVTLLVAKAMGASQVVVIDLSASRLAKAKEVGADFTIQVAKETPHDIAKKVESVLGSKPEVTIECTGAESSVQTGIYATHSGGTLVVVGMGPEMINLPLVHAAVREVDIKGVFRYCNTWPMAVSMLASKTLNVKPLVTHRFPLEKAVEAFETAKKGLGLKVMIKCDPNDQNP

Sorbitol dehydrogenase [5] = target: T1, Sorbitol dehydrogenase; test: In vitro inhibition against human recombinant Sorbitol dehydrogenase
Sorbitol dehydrogenase [6] = target: T2, Sorbitol dehydrogenase; test: Inhibition of recombinant rat Sorbitol dehydrogenase

Structure (SMILES) | IC50 (Sorbitol dehydrogenase [3]) | IC50 (Sorbitol dehydrogenase [4]) | IC50 (Sorbitol dehydrogenase [5]) | IC50 (Sorbitol dehydrogenase [6]) | ED90 (Rattus norvegicus [1]) | Reversal (Rattus norvegicus [2])
CC(=O)c1nccc(N2C[C@@H](C)N(c3ccnc(C(C)=O)n3)[C@@H](C)C2)n1 | 212 nM | 227 nM |  |  | 0.9 mg/kg/day | 92%
C[C@H](O)c1nccc(N2C[C@@H](C)N(c3ccnc([C@H](C)O)n3)[C@@H](C)C2)n1 |  |  | 831 nM | 640 nM | 0.7 mg/kg/day | 84%
CC(=O)c1nccc(N2C[C@@H](C)N(c3ccnc([C@@H](C)O)n3)[C@@H](C)C2)n1 | 19 nM | 18 nM |  |  | 0.2 mg/kg/day | 94%
C[C@H](O)c1nccc(N2C[C@@H](C)N(c3ccnc([C@@H](C)O)n3)[C@@H](C)C2)n1 | 33 nM | 29 nM |  |  | 0.4 mg/kg/day | 81%
CC(=O)c1nccc(N2[C@H](C)CN(c3ccnc([C@@H](C)O)n3)C[C@@H]2C)n1 | 6 nM | 5 nM |  |  | 0.5 mg/kg/day | 77%

Now from value to compound, other results behind:

IC50 (Sorbitol dehydrogenase [3]) | IC50 (Sorbitol dehydrogenase [4]) | IC50 (Sorbitol dehydrogenase [5]) | IC50 (Sorbitol dehydrogenase [6]) | Structure (SMILES) | ED90 (Rattus norvegicus [1]) | Reversal (Rattus norvegicus [2])
 |  | 19 nM | 27 nM | C[C@H](O)c1nccc(N2[C@H](C)CN(c3ccnc([C@@H](C)O)n3)C[C@@H]2C)n1 | 0.8 mg/kg/day | 81%
 |  | 28 nM | 8 nM | CC(O)c1nccc(N2C[C@@H](C)N(c3ccnc(C(C)O)n3)[C@@H](C)C2)n1 (some centres not stated) | 0.6 mg/kg/day | 92%
10 nM | 17 nM |  |  | C[C@@H]1CN(c2ccnc([C@@H](C)O)n2)C[C@H](C)N1c1ccnc([C@@H](C)O)n1 | 0.2 mg/kg/day | 90%
